# Laboratory results: the M2OR odorant receptor database
# Positions count from the first letter of the chain named.
# What was measured:
# Settings in all cases: stereoisomer not certain
# [1] = biological target: T1, OR2A12 (Homo sapiens) (UniProt Q8NGT7)
# T1 sequence (whole entry): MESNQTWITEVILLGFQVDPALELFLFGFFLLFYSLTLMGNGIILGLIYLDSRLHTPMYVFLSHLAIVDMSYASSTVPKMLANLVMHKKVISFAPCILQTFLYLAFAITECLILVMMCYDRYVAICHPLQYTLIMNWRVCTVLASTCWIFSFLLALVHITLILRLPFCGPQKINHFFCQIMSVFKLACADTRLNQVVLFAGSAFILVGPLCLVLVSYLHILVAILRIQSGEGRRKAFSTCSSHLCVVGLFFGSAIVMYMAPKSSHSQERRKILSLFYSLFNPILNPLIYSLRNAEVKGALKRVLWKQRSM
# Method in brief: (§1)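 Whether a receptor–molecule pair is responsive (active) rests on the original authors' judgment that its measured signal was statistically different from baseline. Pairs without that judgment are non-responsive (inactive). Sources used varied assay methods, commonly transient luciferase assays in mammalian cell lines.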
# [2] = biological target: T2, OR2A14 (Homo sapiens) (UniProt Q96R47)
# T2 sequence (whole entry): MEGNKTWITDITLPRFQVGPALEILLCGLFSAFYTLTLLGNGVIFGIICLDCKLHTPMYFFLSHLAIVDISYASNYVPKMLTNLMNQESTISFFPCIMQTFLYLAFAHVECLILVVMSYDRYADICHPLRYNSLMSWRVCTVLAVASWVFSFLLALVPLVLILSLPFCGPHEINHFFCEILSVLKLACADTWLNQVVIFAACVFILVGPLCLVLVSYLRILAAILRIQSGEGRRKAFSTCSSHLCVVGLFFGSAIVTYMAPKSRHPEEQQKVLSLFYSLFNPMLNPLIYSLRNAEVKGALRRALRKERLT
# Method in brief: as §1
# [3] = biological target: T3, OR2A2 (Homo sapiens) (UniProt Q6IF42)
# T3 sequence (whole entry): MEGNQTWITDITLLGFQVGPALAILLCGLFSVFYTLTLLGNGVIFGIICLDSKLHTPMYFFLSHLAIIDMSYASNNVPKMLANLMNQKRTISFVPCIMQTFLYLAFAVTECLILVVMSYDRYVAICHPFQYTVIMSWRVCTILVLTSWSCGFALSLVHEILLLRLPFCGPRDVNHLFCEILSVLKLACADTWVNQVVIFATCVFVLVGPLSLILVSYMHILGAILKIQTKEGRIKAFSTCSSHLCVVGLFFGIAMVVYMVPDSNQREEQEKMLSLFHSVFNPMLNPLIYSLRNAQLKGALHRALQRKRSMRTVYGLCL
# Method in brief: as §1
# [4] = biological target: T4, OR2A25 (Homo sapiens) (UniProt A4D2G3)
# T4 sequence (whole entry): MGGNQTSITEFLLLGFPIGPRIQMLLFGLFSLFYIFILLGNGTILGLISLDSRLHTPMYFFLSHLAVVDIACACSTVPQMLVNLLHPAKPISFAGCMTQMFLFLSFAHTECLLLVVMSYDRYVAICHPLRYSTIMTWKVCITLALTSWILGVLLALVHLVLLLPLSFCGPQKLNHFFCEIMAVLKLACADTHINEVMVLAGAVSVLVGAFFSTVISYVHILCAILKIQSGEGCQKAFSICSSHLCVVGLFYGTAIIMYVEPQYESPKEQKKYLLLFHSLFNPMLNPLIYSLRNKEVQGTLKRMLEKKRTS
# Method in brief: as §1
# [5] = biological target: T5, OR2A4 (Homo sapiens) (UniProt O95047)
# T5 sequence (whole entry): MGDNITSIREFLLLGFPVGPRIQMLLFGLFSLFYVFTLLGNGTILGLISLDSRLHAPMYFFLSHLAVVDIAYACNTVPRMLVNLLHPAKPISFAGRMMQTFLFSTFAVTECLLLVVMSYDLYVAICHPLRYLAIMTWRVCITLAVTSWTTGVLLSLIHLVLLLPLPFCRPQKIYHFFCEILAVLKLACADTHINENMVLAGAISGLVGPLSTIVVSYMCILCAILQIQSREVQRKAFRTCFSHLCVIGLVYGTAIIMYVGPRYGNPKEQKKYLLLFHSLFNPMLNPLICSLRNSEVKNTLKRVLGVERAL
# Method in brief: as §1
# [6] = biological target: T6, OR2A5 (Homo sapiens) (UniProt Q96R48)
# T6 sequence (whole entry): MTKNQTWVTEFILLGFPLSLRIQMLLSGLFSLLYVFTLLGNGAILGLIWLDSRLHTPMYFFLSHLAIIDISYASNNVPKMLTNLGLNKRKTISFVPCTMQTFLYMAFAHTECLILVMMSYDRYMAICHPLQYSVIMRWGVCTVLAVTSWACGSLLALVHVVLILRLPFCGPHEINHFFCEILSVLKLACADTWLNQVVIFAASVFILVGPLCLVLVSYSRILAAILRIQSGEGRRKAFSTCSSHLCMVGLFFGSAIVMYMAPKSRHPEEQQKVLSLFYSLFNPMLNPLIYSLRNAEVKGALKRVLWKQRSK
# Method in brief: as §1
# [7] = biological target: T7, OR2A7 (Homo sapiens) (UniProt Q96R45)
# T7 sequence (whole entry): T5 sequence (whole entry) with R9T, R238C, V250F
# Method in brief: as §1
# [8] = tested on: T8, OR2A1 T73A R74C S168C
# T8 sequence (whole entry): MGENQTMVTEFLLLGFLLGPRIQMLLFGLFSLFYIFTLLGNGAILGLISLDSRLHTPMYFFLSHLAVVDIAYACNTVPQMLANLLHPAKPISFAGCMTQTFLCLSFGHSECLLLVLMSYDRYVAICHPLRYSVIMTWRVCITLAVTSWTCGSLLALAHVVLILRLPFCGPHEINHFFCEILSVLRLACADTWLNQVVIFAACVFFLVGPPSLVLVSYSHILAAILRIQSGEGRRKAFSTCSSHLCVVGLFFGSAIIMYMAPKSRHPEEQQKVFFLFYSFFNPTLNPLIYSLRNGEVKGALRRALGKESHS
# Method in brief: as §1
# [9] = tested on: T9, OR2A2
# T9 sequence (whole entry): T3 sequence (whole entry) with F280L
# Method in brief: as §1
# [10] = tested on: T10, OR2A5 I126V A202S A255T
# T10 sequence (whole entry): T6 sequence (whole entry) with I126V, A202S, A255T
# Method in brief: as §1
compound,measurement,setting,value
CC(=O)c1c(C)c([N+](=O)[O-])c(C(C)(C)C)c([N+](=O)[O-])c1C,odorant receptor agonist call,[1],inactive
same,odorant receptor agonist call,[2],inactive
same,odorant receptor agonist call,[3],inactive
same,odorant receptor agonist call,[4],inactive
same,odorant receptor agonist call,[5],inactive
same,odorant receptor agonist call,[6],inactive
same,odorant receptor agonist call,[7],inactive
CC1=C(O)C(=O)OC1C (stereo not drawn),odorant receptor agonist call,[8],inactive
same,odorant receptor agonist call,[1],inactive
same,odorant receptor agonist call,[2],inactive
same,odorant receptor agonist call,[3],inactive
same,odorant receptor agonist call,[4],inactive
same,odorant receptor agonist call,[9],inactive
same,odorant receptor agonist call,[5],inactive
same,odorant receptor agonist call,[6],inactive
same,odorant receptor agonist call,[10],inactive
same,odorant receptor agonist call,[7],inactive
CCC1OC(C)=C(O)C1=O (stereo not drawn),odorant receptor agonist call,[8],inactive
same,odorant receptor agonist call,[1],inactive
same,odorant receptor agonist call,[2],inactive
same,odorant receptor agonist call,[3],inactive
same,odorant receptor agonist call,[4],inactive
same,odorant receptor agonist call,[9],inactive
same,odorant receptor agonist call,[5],inactive
same,odorant receptor agonist call,[6],inactive
same,odorant receptor agonist call,[10],inactive
same,odorant receptor agonist call,[7],inactive
CC(CO)CS (stereo not drawn),odorant receptor agonist call,[1],inactive
same,odorant receptor agonist call,[2],inactive
same,odorant receptor agonist call,[3],inactive
same,odorant receptor agonist call,[4],inactive
same,odorant receptor agonist call,[5],inactive
same,odorant receptor agonist call,[6],inactive
same,odorant receptor agonist call,[7],inactive
CC1CCCCCCCCCCCCC(=O)C1 (stereo not drawn),odorant receptor agonist call,[1],inactive
same,odorant receptor agonist call,[2],inactive
same,odorant receptor agonist call,[3],inactive
same,odorant receptor agonist call,[4],inactive
same,odorant receptor agonist call,[5],inactive
same,odorant receptor agonist call,[6],inactive
same,odorant receptor agonist call,[7],inactive
CCC(S)C(C)CO (stereo not drawn),odorant receptor agonist call,[1],inactive
same,odorant receptor agonist call,[2],inactive
same,odorant receptor agonist call,[3],inactive
same,odorant receptor agonist call,[4],inactive
same,odorant receptor agonist call,[5],inactive
same,odorant receptor agonist call,[6],inactive
same,odorant receptor agonist call,[7],inactive
CCC(O)CC,odorant receptor agonist call,[7],inactive
Cc1cnc(C)c(C)n1,odorant receptor agonist call,[8],inactive
same,odorant receptor agonist call,[1],inactive
same,odorant receptor agonist call,[2],inactive
same,odorant receptor agonist call,[3],inactive
same,odorant receptor agonist call,[4],inactive
same,odorant receptor agonist call,[9],inactive
same,odorant receptor agonist call,[5],inactive
same,odorant receptor agonist call,[6],inactive
same,odorant receptor agonist call,[10],inactive
same,odorant receptor agonist call,[7],inactive
CCCCCCC=CCCC=O,odorant receptor agonist call,[8],inactive
same,odorant receptor agonist call,[1],inactive
same,odorant receptor agonist call,[2],inactive
same,odorant receptor agonist call,[3],inactive
same,odorant receptor agonist call,[4],inactive
same,odorant receptor agonist call,[9],inactive
same,odorant receptor agonist call,[5],inactive
same,odorant receptor agonist call,[6],inactive
same,odorant receptor agonist call,[10],inactive
same,odorant receptor agonist call,[7],inactive
CC1=NC(C)C(C)S1 (stereo not drawn),odorant receptor agonist call,[8],inactive
same,odorant receptor agonist call,[1],inactive
same,odorant receptor agonist call,[2],inactive
same,odorant receptor agonist call,[3],inactive
same,odorant receptor agonist call,[4],inactive
same,odorant receptor agonist call,[9],inactive
same,odorant receptor agonist call,[5],inactive
same,odorant receptor agonist call,[6],inactive
same,odorant receptor agonist call,[10],inactive
same,odorant receptor agonist call,[7],inactive
CCC(C)CO (stereo not drawn),odorant receptor agonist call,[7],inactive
CCCCC(S)C(C)CO (stereo not drawn),odorant receptor agonist call,[1],inactive
same,odorant receptor agonist call,[2],inactive
same,odorant receptor agonist call,[3],inactive
same,odorant receptor agonist call,[4],inactive
same,odorant receptor agonist call,[5],inactive
same,odorant receptor agonist call,[6],inactive
same,odorant receptor agonist call,[7],inactive
CCCC(=O)CC,odorant receptor agonist call,[7],inactive
CCCCCCCC(=O)OCC,odorant receptor agonist call,[7],inactive
CCCCCC(S)C(C)CO (stereo not drawn),odorant receptor agonist call,[1],inactive
same,odorant receptor agonist call,[2],inactive
same,odorant receptor agonist call,[3],inactive
same,odorant receptor agonist call,[4],inactive
same,odorant receptor agonist call,[5],inactive
same,odorant receptor agonist call,[6],inactive
same,odorant receptor agonist call,[7],inactive
CCCCCCCCCCCCO,odorant receptor agonist call,[7],inactive
CC1=C(O)C(=O)C(C)O1 (stereo not drawn),odorant receptor agonist call,[8],inactive
same,odorant receptor agonist call,[1],inactive
same,odorant receptor agonist call,[2],inactive
same,odorant receptor agonist call,[3],inactive
same,odorant receptor agonist call,[4],inactive
same,odorant receptor agonist call,[9],inactive
same,odorant receptor agonist call,[5],inactive
same,odorant receptor agonist call,[6],inactive
same,odorant receptor agonist call,[10],inactive
same,odorant receptor agonist call,[7],inactive
CCCCCC(=O)C(C)C(C)=O (stereo not drawn),odorant receptor agonist call,[1],inactive
same,odorant receptor agonist call,[2],inactive
same,odorant receptor agonist call,[3],inactive
same,odorant receptor agonist call,[4],inactive
same,odorant receptor agonist call,[5],inactive
same,odorant receptor agonist call,[6],inactive
same,odorant receptor agonist call,[7],inactive
CCCCCCCCCCCCCCCC(=O)[O-].[H+],odorant receptor agonist call,[7],inactive
c1ccc2ncccc2c1,odorant receptor agonist call,[4],active
CCCCC(=O)C(C)=O,odorant receptor agonist call,[7],inactive
CCCCOCC(C)O (stereo not drawn),odorant receptor agonist call,[7],inactive
CC(CC=O)c1ccccc1 (stereo not drawn),odorant receptor agonist call,[7],inactive
CCC1OC(=O)C(O)=C1C (stereo not drawn),odorant receptor agonist call,[8],inactive
same,odorant receptor agonist call,[1],inactive
same,odorant receptor agonist call,[2],inactive
same,odorant receptor agonist call,[3],inactive
same,odorant receptor agonist call,[4],inactive
same,odorant receptor agonist call,[9],inactive
same,odorant receptor agonist call,[5],inactive
same,odorant receptor agonist call,[6],inactive
same,odorant receptor agonist call,[10],inactive
same,odorant receptor agonist call,[7],inactive
Cc1cccc(C)c1C,odorant receptor agonist call,[7],inactive
CCCC(S)CCOC(C)=O (stereo not drawn),odorant receptor agonist call,[8],inactive
same,odorant receptor agonist call,[1],inactive
same,odorant receptor agonist call,[2],inactive
same,odorant receptor agonist call,[3],inactive
same,odorant receptor agonist call,[4],inactive
same,odorant receptor agonist call,[9],inactive
same,odorant receptor agonist call,[5],inactive
same,odorant receptor agonist call,[6],inactive
same,odorant receptor agonist call,[10],inactive
same,odorant receptor agonist call,[7],inactive
CCCCCCCCCCCC(=O)OC,odorant receptor agonist call,[7],inactive
CCCCCCCCCCCCCCCCCC(=O)OCC,odorant receptor agonist call,[7],inactive
CCCCCCCC(=O)OC,odorant receptor agonist call,[7],inactive
